ChEMBL document CHEMBL2440054, “Largazole Arrests Cell Cycle at G1 Phase and Triggers Proteasomal Degradation of E2F1 in Lung Cancer Cells” (ACS Med Chem Lett, 2013)
Calls of active or inactive are those of the source. The rule behind the calls is not given here.

Tests used:
[1] = biological target: Histone deacetylase 1 (Homo sapiens) (UniProt Q13547); settings: A549, 0.1 uM
NCI-H460 [2] = assay: Cytotoxicity against human NCI-H460 cells after 48 hrs by CCK-8 assay; format: functional, cell-based; settings: NCI-H460, 48 h
Procedure, shortened: (§1)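 Cells treated with a range of largazole concentrations for 48 h. Proliferation read by CCK-8 assay; IC50 derived from the concentration series.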

NCI-H460 [3] = assay: Cell cycle arrest in human NCI-H460 cells assessed as accumulation at G1 phase at 0.1 uM after 24 hrs by propidium iodide staining-based flow cytometric analysis (reference value: 58.9%); format: functional
A549 [4] = assay: Upregulation of p21 mRNA expression in human A549 cells at 0.1 uM after 12 hrs by RT-PCR analysis; format: functional, cell-based
Procedure, shortened: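 A549 cells at 0.1 μM over a time course. RNA extracted, and p21 mRNA assessed by RT-PCR with specific primers.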

A549 [5] = assay: Growth inhibition of human A549 cells at 0.1 uM after 24 to 48 hrs by trypan blue exclusion assay; format: functional, cell-based
Procedure, shortened: (§2)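 Cells treated with largazole for indicated times. Viability evaluated by trypan blue exclusion.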

[6] = biological target: Histone deacetylase 1 (Homo sapiens) (UniProt Q13547); settings: 16HBE, 0.1 uM
[7] = Cytotoxicity against human 95-D cells after 48 hrs by CCK-8 assay; format: functional, cell-based
Procedure, shortened: as §1

NCI-H460 [8] = assay: Cell cycle arrest in human NCI-H460 cells assessed as accumulation at G1 phase at 0.06 uM after 24 hrs by propidium iodide staining-based flow cytometric analysis (reference value: 58.9%); format: functional
[9] = biological target: Transcription factor E2F1 (Homo sapiens) (UniProt Q01094); assay: Induction of E2F1 degradation in human NCI-H460 cells at 0.1 uM after 12 to 24 hrs by Western blotting analysis; format: cell-based
Procedure, shortened: (§3)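 Each cell line (16-HBE, 95D, L78, H1975, H460) treated with 0.1 μM largazole for indicated times. Lysates Western blotted for E2F1.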

NCI-H460 [10] = assay: Cell cycle arrest in human NCI-H460 cells assessed as accumulation at S phase at 0.1 uM after 24 hrs by propidium iodide staining-based flow cytometric analysis (reference value: 31.6%); format: functional
[11] = Cytotoxicity against human L78 cells after 48 hrs by CCK-8 assay; format: functional, cell-based; settings: L78, 48 h
Procedure, shortened: as §1

NCI-H460 [12] = assay: Cell cycle arrest in human NCI-H460 cells assessed as accumulation at G2 phase at 0.1 uM after 24 hrs by propidium iodide staining-based flow cytometric analysis (reference value: 9.5%); format: functional
A549 [13] = assay: Cytotoxicity against human A549 cells after 48 hrs by CCK-8 assay; format: functional, cell-based; settings: A549, 48 h
Procedure, shortened: as §1

A549 [14] = assay: Upregulation of p27 protein expression in human A549 cells at 0.1 uM after 12 hrs by Western blotting analysis; format: functional, cell-based
Procedure, shortened: (§4)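 A549 cells exposed to 0.1 μM over a time course, then lysed and Western blotted for G1 regulators including p21 and p27.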

[15] = Cytotoxicity against human SPCA1 cells after 48 hrs by CCK-8 assay; format: functional, cell-based; settings: SPCA1, 48 h
Procedure, shortened: as §1

[16] = biological target: Transcription factor E2F1 (Homo sapiens) (UniProt Q01094); assay: Induction of E2F1 degradation in human A549 cells at 0.1 uM after 12 hrs by Western blotting analysis in presence of proteasome inhibitor bortezomib; format: cell-based
Procedure, shortened: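 A549 cells pretreated 2 h with bortezomib (100 nM) or MG-132 (10 μM), then given largazole 0.1 μM for a further 12 h. Lysates Western blotted for E2F1.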

[17] = Cytotoxicity against human GLC82 cells after 48 hrs by CCK-8 assay; format: functional, cell-based; settings: GLC82, 48 h
Procedure, shortened: as §1

NCI-H460 [18] = assay: Growth inhibition of human NCI-H460 cells at 0.1 uM after 24 to 48 hrs by trypan blue exclusion assay; format: functional, cell-based
Procedure, shortened: as §2

A549 [19] = assay: Cell cycle arrest in human A549 cells assessed as accumulation at S phase at 0.1 uM after 24 hrs by propidium iodide staining-based flow cytometric analysis (reference value: 48%); format: functional
[20] = biological target: Transcription factor E2F1 (Homo sapiens) (UniProt Q01094); assay: Induction of E2F1 degradation in human 95-D cells at 0.1 uM after 12 to 24 hrs by Western blotting analysis; format: cell-based
Procedure, shortened: as §3

A549 [21] = assay: Cytotoxicity against human A549 cells assessed as inhibition of colony formation pretreated for 24 hrs followed by seeding measured after 10 days by clonogenic assay; format: functional, cell-based
Procedure, shortened: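 Soft-agar clonogenic assay. Cells pretreated 24 h with largazole or DMSO, then seeded in 0.3% soft agar upper layer over 0.6% soft agar lower layer. Colonies counted by microscope after 10 days. Mean ± SD of three independent experiments.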

A549 [22] = assay: Downregulation of E2F1 protein expression in human A549 cells after 12 hrs by Western blotting analysis; format: functional, cell-based
Procedure, shortened: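 A549 cells treated with 0.1 μM largazole over a time course, or with a range of concentrations for 12 h. Lysates Western blotted for E2F1.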

A549 [23] = assay: Upregulation of p21 protein expression in human A549 cells at 0.1 uM after 6 hrs by Western blotting analysis in presence of Hsp90 inhibitor 17-AAG; format: functional, cell-based
Procedure, shortened: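 A549 cells treated 6 h with 0.1 μM, with or without 1 μM 17-AAG, then lysed and Western blotted. p21 quantified by densitometry and normalized to β-actin.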

[24] = biological target: Transcription factor E2F1 (Homo sapiens) (UniProt Q01094); assay: Induction of E2F1 degradation in human NCI-H1975 cells at 0.1 uM after 12 to 24 hrs by Western blotting analysis; format: cell-based
Procedure, shortened: as §3

[25] = biological target: Histone deacetylase 1 (Homo sapiens) (UniProt Q13547); settings: A549, 0.1 uM; remark: listed apart in the source
A549 [26] = assay: Upregulation of p21 protein expression in human A549 cells at 0.1 uM after 6 hrs by Western blotting analysis; format: functional, cell-based
Procedure, shortened: as §4

Transcription factor E2F1 (Homo sapiens), sequence (Q01094 whole entry): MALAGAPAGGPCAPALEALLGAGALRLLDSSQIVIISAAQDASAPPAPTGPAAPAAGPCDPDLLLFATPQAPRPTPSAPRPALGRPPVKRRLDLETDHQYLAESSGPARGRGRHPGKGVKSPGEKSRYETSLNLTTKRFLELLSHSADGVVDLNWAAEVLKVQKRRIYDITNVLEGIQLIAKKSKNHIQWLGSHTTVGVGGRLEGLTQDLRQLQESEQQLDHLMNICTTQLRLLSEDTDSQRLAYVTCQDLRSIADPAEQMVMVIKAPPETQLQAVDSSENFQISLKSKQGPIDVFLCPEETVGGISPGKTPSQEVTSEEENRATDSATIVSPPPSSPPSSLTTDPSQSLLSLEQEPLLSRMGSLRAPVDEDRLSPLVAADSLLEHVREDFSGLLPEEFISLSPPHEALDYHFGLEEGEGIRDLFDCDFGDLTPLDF
Histone deacetylase 1 (Homo sapiens), sequence (Q13547 whole entry): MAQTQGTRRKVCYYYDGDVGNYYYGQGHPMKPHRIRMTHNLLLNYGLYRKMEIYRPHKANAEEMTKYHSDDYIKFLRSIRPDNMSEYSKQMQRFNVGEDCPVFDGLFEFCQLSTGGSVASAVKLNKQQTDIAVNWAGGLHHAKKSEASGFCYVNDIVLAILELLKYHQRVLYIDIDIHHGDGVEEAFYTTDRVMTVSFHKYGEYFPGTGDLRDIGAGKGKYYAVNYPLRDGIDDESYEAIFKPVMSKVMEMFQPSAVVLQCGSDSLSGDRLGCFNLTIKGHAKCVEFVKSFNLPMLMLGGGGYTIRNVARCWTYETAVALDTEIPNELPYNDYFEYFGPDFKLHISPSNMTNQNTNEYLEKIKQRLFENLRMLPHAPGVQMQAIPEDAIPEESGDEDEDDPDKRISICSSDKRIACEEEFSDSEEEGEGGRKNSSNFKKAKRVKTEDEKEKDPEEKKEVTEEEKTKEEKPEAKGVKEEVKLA

CCCCCCCC(=O)SCC/C=C/[C@@H]1CC(=O)NCc2nc(cs2)C2=N[C@@](C)(CS2)C(=O)N[C@@H](C(C)C)C(=O)O1 [LARGAZOLE]
inhibition [1]: Active
IC50 (NCI-H460 [2]): 120 nM
Activity (NCI-H460 [3]): 84.1%
Activity (A549 [4]): Active
growth inhibition (GI) (A549 [5]): Active
inhibition [6]: Active
IC50 [7]: 420 nM
Activity (NCI-H460 [8]): 78.8%
Activity [9]: Active
Activity (NCI-H460 [10]): 10.6%
IC50 [11]: 570 nM
Activity (NCI-H460 [12]): 5.3%
IC50 (A549 [13]): 77 nM
Activity (A549 [14]): Active
IC50 [15]: 140 nM
Activity [16]: inactive
IC50 [17]: 190 nM
growth inhibition (GI) (NCI-H460 [18]): Active
Activity (A549 [19]): 8.5%
Activity [20]: Active
inhibition (A549 [21]): Dose-dependent effect
Activity (A549 [22]): Dose-dependent effect
Activity (A549 [23]): inactive
Activity [24]: Active
inhibition [25]: Active
Activity (A549 [26]): Active
